{"source": "PubChem BioAssay", "note": "Calls of active or inactive are those of the source.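 The calls were made as follows, unless noted: active = viability at or below 30% in both replicate assays; inconclusive = viability at or below 30% in just one of the two assays; inactive = the rest.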", "data": [{"test": "HUVEC growth inhibition – cell-based, human, primary screen (AID 575);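 also: 100% = median of untreated cell wells with 0.1% DMSO on each plate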", "conditions": "HUVEC proliferation, CellTiter-Glo luminescence, 72 h; at 10 µM; hits give low values", "how_it_was_run": "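Material: primary human umbilical vein endothelial cells / Schedule: 72 h exposure, 37 °C, 5% CO2, 30 min RT equilibration / Signal: ATP-based CellTiter-Glo luminescent read / Read-out basis: percent of median DMSO-control luminescence / Control set: 32 DMSO-only cell-control wells (high), 32 MePR drug-control wells (low) per plate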", "values": [{"compound": "COC(=O)c1cc(-c2c(C)nn(-c3ccccc3)c2C)n[nH]1", "viability": "97.8% (inactive)"}, {"compound": "CCN(CC)CCNC(=O)C1CCN(S(=O)(=O)N2CCCCC2)CC1", "viability": "100% (inactive)"}, {"compound": "COc1ccc(-c2noc(CCC(=O)Nc3nc4ccccc4s3)n2)cc1", "viability": "88.2% (inactive)"}, {"compound": "Nc1nc(SCCOc2ccccc2)n[nH]1", "viability": "94.1% (inactive)"}, {"compound": "COc1cc(OC)cc(-c2nc(N)n[nH]2)c1", "viability": "97.8% (inactive)"}, {"compound": "O=c1ccn(Cc2ccccc2Cl)cc1", "viability": "99.9% (inactive)"}, {"compound": "O=C(NC12CC3CC(CC(C3)C1)C2)N1CCN(C(=O)C2CCCO2)CC1", "note": "(stereo not given)", "viability": "111% (inactive)"}, {"compound": "O=C(C1CC2CCC1C2)N1CCN(Cc2ccc3c(c2)OCO3)CC1", "note": "(stereo not given)", "viability": "103% (inactive)"}, {"compound": "O=C(O)c1cccn2c(=O)c3ccccc3nc12", "viability": "101% (inactive)"}, {"compound": "COc1cc2c(cc1NCc1ccccn1)oc1ccccc12", "viability": "78% (inactive)"}, {"compound": "CCCCCCn1c(CN2CCN(Cc3ccccc3)CC2)nc2c1c(=O)n(C)c(=O)n2C", "viability": "86.6% (inactive)"}, {"compound": "Cc1cccc2cc(C(c3nnnn3C(C)(C)C)N3CCN(C(=O)c4ccco4)CC3)c(=O)[nH]c12", "note": "(stereo not given)", "viability": "86.4% (inactive)"}, {"compound": "Cc1ccc(Cn2ccc(NC(=O)c3noc4c3CCCC4)n2)cc1", "viability": "101% (inactive)"}, {"compound": "CCOC(=O)CC(=O)c1cc(OC)c(OC)c(OC)c1", "viability": "97.1% (inactive)"}, {"compound": "CCOc1ccc(C2/C(=C(/O)c3ccccc3)C(=O)C(=O)N2CCCN(C)C)cc1OC", "note": "(stereo not given)", "viability": "111% (inactive)"}, {"compound": "Cn1c(=O)c(=O)n(C)c2cc(S(=O)(=O)N3CCN(c4cccc(C(F)(F)F)c4)CC3)ccc21", "viability": "73% (inactive)"}, {"compound": "CN(c1ccccc1C(=O)N1CCN(c2cccc(Cl)c2)CC1)S(C)(=O)=O", "viability": "108% (inactive)"}, {"compound": "CCCn1nc(CC(=O)O)c2ccccc2c1=O", "viability": "98.2% (inactive)"}, {"compound": "COc1cccc(Nc2nc(=O)[nH]nc2C)c1", "viability": "75.7% (inactive)"}, {"compound": "CCN(CC)CCN1C(=O)C(O)=C(C(=O)c2cccs2)C1c1ccc(C)o1", "note": "(stereo not given)", "viability": "98.7% (inactive)"}, {"compound": "Cc1ccc(CCSCC(=O)O)cn1", "viability": "109% (inactive)"}, {"compound": "Cn1c(=O)c2c(nc(-n3ccnc3)n2C)n(C)c1=O", "viability": "105% (inactive)"}, {"compound": "COc1ccc(C2C(C#N)=C(N)Oc3cc4c(cc32)OCO4)cc1", "note": "(stereo not given)", "viability": "53.4% (inactive)"}, {"compound": "CCCc1cc(=O)[nH]c(/N=C(\\N)Nc2ccccc2)n1", "viability": "80.8% (inactive)"}, {"compound": "CCCCCn1c(CN(C)Cc2ccccc2)nc2c1c(=O)n(C)c(=O)n2C", "viability": "85.8% (inactive)"}, {"compound": "Cc1cccc(OCC(=O)Nc2ccccc2N2CCN(C(=O)C(C)C)CC2)c1C", "viability": "88.3% (inactive)"}, {"compound": "CCNc1oc(COc2cccc(C)c2)nc1C#N", "viability": "101% (inactive)"}, {"compound": "C=C(C)COc1ccc(-c2n[nH]c(C)c2-c2ccccc2)c(O)c1", "viability": "2.96% (active)"}, {"compound": "C=CCn1c(SCc2cc(=O)n3ccsc3n2)nnc1C1CCCCC1", "viability": "93.1% (inactive)"}, {"compound": "Cc1nnc(NC2CCCCC2)[nH]c1=O", "viability": "87.5% (inactive)"}, {"compound": "CCc1cc(-c2[nH]ncc2-c2ccc3c(c2)OCO3)c(O)cc1O", "viability": "4.08% (active)"}, {"compound": "CCn1nnc(NC(=O)c2ccccc2Br)n1", "viability": "103% (inactive)"}, {"compound": "O=S(=O)(c1ccc2c(c1)OCCO2)N(Cc1ccc(F)cc1)Cc1nnc(-c2cccs2)o1", "viability": "81% (inactive)"}, {"compound": "Nc1nnc(Cc2ccc(Cl)cc2)s1", "viability": "115% (inactive)"}, {"compound": "Cc1onc(-c2ccccc2)c1C(=O)N1CCCSC1=Nc1ccccc1", "viability": "76.9% (inactive)"}, {"compound": "O=C(Nc1ccccc1)N(Cc1cccnc1)Cc1ccco1", "viability": "86.1% (inactive)"}, {"compound": "COc1ccccc1N1CCN(C(=O)C2CC=CCC2C(=O)O)CC1", "note": "(stereo not given)", "viability": "97.3% (inactive)"}, {"compound": "CN=C(C)C1=C(O)C(C(=O)OC)C(C)(C)CC1=O", "note": "(stereo not given)", "viability": "108% (inactive)"}, {"compound": "O=C(CN1C(=O)CC(c2ccccc2)=Nc2ccccc21)NCc1ccco1", "viability": "99.2% (inactive)"}, {"compound": "O=C(CP(=O)(c1ccccc1)c1ccccc1)N1CCCCC1", "viability": "111% (inactive)"}]}, {"test": "H69AR cell proliferation blockers – human, duplicate replicates, primary screen (AID 580;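 active = viability at or under a set limit in both replicates, limit being median viability minus 3 SD, cut at about 48% in these data, passing the limit was not always enough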;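 also: 100% = mean luminescence of untreated wells and 0% = no signal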)", "conditions": "H69AR lung tumor cells viability, ATP luminescence, 72 h; at 10 µM; hits give low values", "values": [{"compound": "COC(=O)c1cc(-c2c(C)nn(-c3ccccc3)c2C)n[nH]1", "viability": "101% (inactive)"}, {"compound": "CCN(CC)CCNC(=O)C1CCN(S(=O)(=O)N2CCCCC2)CC1", "viability": "94.8% (inactive)"}, {"compound": "COc1ccc(-c2noc(CCC(=O)Nc3nc4ccccc4s3)n2)cc1", "viability": "88.1% (inactive)"}, {"compound": "Nc1nc(SCCOc2ccccc2)n[nH]1", "viability": "97% (inactive)"}, {"compound": "COc1cc(OC)cc(-c2nc(N)n[nH]2)c1", "viability": "103% (inactive)"}, {"compound": "O=c1ccn(Cc2ccccc2Cl)cc1", "viability": "88.2% (inactive)"}, {"compound": "O=C(NC12CC3CC(CC(C3)C1)C2)N1CCN(C(=O)C2CCCO2)CC1", "note": "(stereo not given)", "viability": "95.6% (inactive)"}, {"compound": "O=C(C1CC2CCC1C2)N1CCN(Cc2ccc3c(c2)OCO3)CC1", "note": "(stereo not given)", "viability": "99.2% (inactive)"}, {"compound": "O=C(O)c1cccn2c(=O)c3ccccc3nc12", "viability": "95.8% (inactive)"}, {"compound": "COc1cc2c(cc1NCc1ccccn1)oc1ccccc12", "viability": "83.8% (inactive)"}, {"compound": "CCCCCCn1c(CN2CCN(Cc3ccccc3)CC2)nc2c1c(=O)n(C)c(=O)n2C", "viability": "70.9% (inactive)"}, {"compound": "Cc1cccc2cc(C(c3nnnn3C(C)(C)C)N3CCN(C(=O)c4ccco4)CC3)c(=O)[nH]c12", "note": "(stereo not given)", "viability": "79.3% (inactive)"}, {"compound": "Cc1ccc(Cn2ccc(NC(=O)c3noc4c3CCCC4)n2)cc1", "viability": "112% (inactive)"}, {"compound": "CCOC(=O)CC(=O)c1cc(OC)c(OC)c(OC)c1", "viability": "107% (inactive)"}, {"compound": "CCOc1ccc(C2/C(=C(/O)c3ccccc3)C(=O)C(=O)N2CCCN(C)C)cc1OC", "note": "(stereo not given)", "viability": "100% (inactive)"}, {"compound": "Cn1c(=O)c(=O)n(C)c2cc(S(=O)(=O)N3CCN(c4cccc(C(F)(F)F)c4)CC3)ccc21", "viability": "93.3% (inactive)"}, {"compound": "CN(c1ccccc1C(=O)N1CCN(c2cccc(Cl)c2)CC1)S(C)(=O)=O", "viability": "93.8% (inactive)"}, {"compound": "CCCn1nc(CC(=O)O)c2ccccc2c1=O", "viability": "103% (inactive)"}, {"compound": "COc1cccc(Nc2nc(=O)[nH]nc2C)c1", "viability": "87.3% (inactive)"}, {"compound": "CCN(CC)CCN1C(=O)C(O)=C(C(=O)c2cccs2)C1c1ccc(C)o1", "note": "(stereo not given)", "viability": "98.6% (inactive)"}, {"compound": "Cc1ccc(CCSCC(=O)O)cn1", "viability": "101% (inactive)"}, {"compound": "Cn1c(=O)c2c(nc(-n3ccnc3)n2C)n(C)c1=O", "viability": "101% (inactive)"}, {"compound": "COc1ccc(C2C(C#N)=C(N)Oc3cc4c(cc32)OCO4)cc1", "note": "(stereo not given)", "viability": "32.8% (active)"}, {"compound": "CCCc1cc(=O)[nH]c(/N=C(\\N)Nc2ccccc2)n1", "viability": "82.4% (inactive)"}, {"compound": "CCCCCn1c(CN(C)Cc2ccccc2)nc2c1c(=O)n(C)c(=O)n2C", "viability": "79.8% (inactive)"}, {"compound": "Cc1cccc(OCC(=O)Nc2ccccc2N2CCN(C(=O)C(C)C)CC2)c1C", "viability": "88.8% (inactive)"}, {"compound": "CCNc1oc(COc2cccc(C)c2)nc1C#N", "viability": "90.9% (inactive)"}, {"compound": "C=C(C)COc1ccc(-c2n[nH]c(C)c2-c2ccccc2)c(O)c1", "viability": "21.1% (active)"}, {"compound": "C=CCn1c(SCc2cc(=O)n3ccsc3n2)nnc1C1CCCCC1", "viability": "96.7% (inactive)"}, {"compound": "Cc1nnc(NC2CCCCC2)[nH]c1=O", "viability": "87.1% (inactive)"}, {"compound": "CCc1cc(-c2[nH]ncc2-c2ccc3c(c2)OCO3)c(O)cc1O", "viability": "23.3% (active)"}, {"compound": "CCn1nnc(NC(=O)c2ccccc2Br)n1", "viability": "99.9% (inactive)"}, {"compound": "O=S(=O)(c1ccc2c(c1)OCCO2)N(Cc1ccc(F)cc1)Cc1nnc(-c2cccs2)o1", "viability": "92.1% (inactive)"}, {"compound": "Nc1nnc(Cc2ccc(Cl)cc2)s1", "viability": "102% (inactive)"}, {"compound": "Cc1onc(-c2ccccc2)c1C(=O)N1CCCSC1=Nc1ccccc1", "viability": "92.5% (inactive)"}, {"compound": "O=C(Nc1ccccc1)N(Cc1cccnc1)Cc1ccco1", "viability": "96.8% (inactive)"}, {"compound": "COc1ccccc1N1CCN(C(=O)C2CC=CCC2C(=O)O)CC1", "note": "(stereo not given)", "viability": "93.1% (inactive)"}, {"compound": "CN=C(C)C1=C(O)C(C(=O)OC)C(C)(C)CC1=O", "note": "(stereo not given)", "viability": "98.5% (inactive)"}, {"compound": "O=C(CN1C(=O)CC(c2ccccc2)=Nc2ccccc21)NCc1ccco1", "viability": "92.3% (inactive)"}, {"compound": "O=C(CP(=O)(c1ccccc1)c1ccccc1)N1CCCCC1", "viability": "106% (inactive)"}]}]}
